Measured values published in ChEMBL document CHEMBL3399929 (Bioorg Med Chem, 2015).
Values after ≈ are worked out from the molar mass of the structure shown. Active and inactive are the calls of the source. The rule behind the calls is not given here.

How the values were obtained:
[1] = system: Sporothrix schenckii; experiment: Antifungal activity against Sporothrix schenckii at 50 ug/ml; type: functional, organism-based
[2] = Cytotoxicity against African green monkey Vero cells after 72 hrs yb resazurin assay; type: cell-based; settings: chlorocebus sabaeus
In short: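 Vero cells were seeded overnight in RPMI with 10% heat-inactivated FBS at 37 °C, 5% CO2. Cells were exposed in triplicate to concentrations from 100 to 1.56 µg/mL for 72 h. Resazurin (0.1%) was then added for 4–5 h, and fluorescence was read at ex 530/em 590 nm. CC50 was derived from the fluorescence plot.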

[3] = system: Escherichia coli; experiment: Antibacterial activity against Escherichia coli ATCC 9637 at 50 ug/ml; type: functional, organism-based
[4] = Mean residence time in Sprague-Dawley rat at 10 mg/kg, po; type: ADME, organism-based; set-up: dose 10 mg/kg, route oral; settings: in vivo
In short: (§1)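 Male Sprague–Dawley rats (250 ± 25 g) each received a single oral dose of 10 mg/kg or an intravenous dose of 1 mg/kg. Plasma concentration–time profiles were obtained with three rats per time point. Parameters were calculated with a two-compartmental model, and values are averages of three rats. Cmax is given as mean ± SEM.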

[5] = system: Staphylococcus aureus; experiment: Antibacterial activity against Staphylococcus aureus ATCC 25923 at 50 ug/ml; type: functional, organism-based
[6] = system: Aspergillus fumigatus; experiment: Antifungal activity against Aspergillus fumigatus at 50 ug/ml; type: functional, organism-based
[7] = system: Rattus norvegicus; experiment: Volume of distribution at steady state in Sprague-Dawley rat at 10 mg/kg, po; type: ADME, organism-based; set-up: dose 10 mg/kg, route oral; settings: in vivo; in short: as §1
[8] = system: Mycobacterium tuberculosis; experiment: Antimycobacterial activity against Mycobacterium tuberculosis H37Rv infected in mouse chronic TB model assessed as survival rate at 173 umol/kg administered via esophageal cannula 6 times a week for 4 weeks relative to untreated control; type: functional
In short: (§2)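 Male Balb/C mice (8–10 weeks, 18–20 g), ten per group, were infected intravenously with 5 × 10^6 CFU H37Rv in 0.2 mL. Dosing by gavage began on day 1, six times weekly for 4 weeks, with the last dose on day 28. Survival was followed to day 30. Survivors were sacrificed on day 30, and lung and spleen homogenates were plated on 7H10/OADC at 37 °C for 4–6 weeks. Results were compared with an untreated infected group.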

[9] = Cmax in Sprague-Dawley rat at 10 mg/kg, po; type: ADME, organism-based; set-up: dose 10 mg/kg, route oral; settings: in vivo; in short: as §1
[10] = system: Pseudomonas aeruginosa; experiment: Antibacterial activity against Pseudomonas aeruginosa ATCC BAA-427 at 50 ug/ml; type: functional, organism-based
[11] = Oral bioavailability in Sprague-Dawley rat at 10 mg/kg; type: ADME, organism-based; settings: in vivo; in short: as §1
[12] = Cmax in Sprague-Dawley rat at 1 mg/kg, iv; type: ADME, organism-based; set-up: dose 1 mg/kg, route intravenous; settings: in vivo; in short: as §1
[13] = system: Mycobacterium tuberculosis H37Rv; experiment: Inhibition of Mycobacterium tuberculosis H37Rv ATP synthase assessed as reduction in total ATP content at 50 ug/ml after 18 hrs by bead-vortexing settling method
In short: (§3)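 H37Rv was declumped by bead-vortexing and settling, adjusted to McFarland 1, then diluted 100-fold. Portions of 1 mL in tubes with 0.5 mm glass beads were exposed to compound for 18 h at 37 °C. Samples were heated 8–10 min, chilled on ice, and bead-beater lysed. Cleared lysate ATP was measured by luciferase assay.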

[14] = system: Mycobacterium tuberculosis; experiment: Antimycobacterial activity against Mycobacterium tuberculosis H37Rv infected in mouse chronic TB model assessed as survival rate at 87 umol/kg administered via esophageal cannula 6 times a week for 4 weeks relative to untreated control; type: functional; in short: as §2
[15] = Elimination half life in Sprague-Dawley rat at 10 mg/kg, po; type: ADME, organism-based; set-up: dose 10 mg/kg, route oral; settings: in vivo, read-out: beta t1/2 (converted); in short: as §1
[16] = system: Mycobacterium tuberculosis; experiment: Antimycobacterial activity against Mycobacterium tuberculosis H37Rv infected in mouse chronic TB model assessed as log reduction in spleen at 173 umol/kg administered via esophageal cannula 6 times a week for 4 weeks relative to untreated control; type: functional
[17] = system: Rattus norvegicus; experiment: AUC in Sprague-Dawley rat at 10 mg/kg, po; type: ADME, organism-based, Plasma; set-up: dose 10 mg/kg, route oral; settings: in vivo; in short: as §1
[18] = system: Rattus norvegicus; experiment: Clearance in Sprague-Dawley rat at 10 mg/kg, po; type: ADME, organism-based; set-up: dose 10 mg/kg, route oral; settings: in vivo; in short: as §1
[19] = Clearance in Sprague-Dawley rat at 1 mg/kg, iv; type: ADME, organism-based; set-up: dose 1 mg/kg, route intravenous; settings: in vivo; in short: as §1
[20] = Selectivity ratio of IC50 for Mycobacterium smegmatis TMC 607 ATP synthase to IC50 for Swiss mouse liver ATP synthase
[21] = Elimination half life in Sprague-Dawley rat at 1 mg/kg, iv; type: ADME, organism-based; set-up: dose 1 mg/kg, route intravenous; settings: in vivo, read-out: beta t1/2 (converted); in short: as §1
[22] = AUC in Sprague-Dawley rat at 1 mg/kg, iv; type: ADME, organism-based; set-up: dose 1 mg/kg, route intravenous; settings: plasma; in short: as §1
[23] = Tmax in Sprague-Dawley rat at 10 mg/kg, po; type: ADME, organism-based; set-up: dose 10 mg/kg, route oral; settings: in vivo; in short: as §1
[24] = system: Mycobacterium tuberculosis H37Rv; experiment: Inhibition of Mycobacterium tuberculosis H37Rv ATP synthase assessed as reduction in total ATP content at 12.5 ug/ml after 18 hrs by bead-vortexing settling method; in short: as §3
[25] = system: Mycobacterium tuberculosis; experiment: Antimycobacterial activity against Mycobacterium tuberculosis H37Rv infected in mouse chronic TB model assessed as log reduction in lungs at 87 umol/kg administered via esophageal cannula 6 times a week for 4 weeks relative to untreated control; type: functional
[26] = system: Mycobacterium tuberculosis; experiment: Antimycobacterial activity against Mycobacterium tuberculosis H37Rv infected in mouse chronic TB model assessed as log reduction in spleen at 87 umol/kg administered via esophageal cannula 6 times a week for 4 weeks relative to untreated control; type: functional
[27] = system: Candida parapsilosis; experiment: Antifungal activity against Candida parapsilosis ATCC 22019 at 50 ug/ml; type: functional, organism-based
[28] = Inhibition of Mycobacterium smegmatis TMC 607 ATP synthase incubated for 10 mins prior to NADH addition measured after 1 hr by luminescence assay; set-up: species or system Mycolicibacterium smegmatis; settings: read-out: IC50
[29] = Inhibition of Swiss mouse liver ATP synthase after 1 hr
In short: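 Liver mitochondria came from an overnight-fasted adult Swiss mouse, isolated by differential centrifugation in sucrose/Tris-MOPS/EGTA buffer pH 7.4 and assayed the same day. Mitochondria (100 µg) were stirred at room temperature with 100 µM compound in Tris/HCl, sucrose, 5 mM MgCl2 and 100 µM diadenosine pentaphosphate, pH 7.4. The reaction was started with 1 mM ADP, 20 mM Pi and 50 mM succinate, stopped after 1 h with EDTA-TCA, and ATP was read by luciferase.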

[30] = system: Cryptococcus neoformans; experiment: Antifungal activity against Cryptococcus neoformans at 50 ug/ml; type: functional, organism-based
[31] = system: Mycobacterium tuberculosis; experiment: Bactericidal activity against non-replicating Mycobacterium tuberculosis H37Rv Wayne model under hypoxic/oxygen depleted conditions assessed as log reduction at 100 ug/ml after 4 days by serial dilution assay; type: functional
In short: (§4)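 Wayne hypoxia model. A mid-log 7H9 culture was diluted to about 10^5 cfu/mL, and 10 mL was sealed in 20 mL headspace vials. Vials were stirred slowly at 37 °C for 20–22 days, until methylene blue indicator (1.5 µg/mL) decolorized. Drug was then injected through the septum, and vials were incubated 4 more days at 37 °C. Tests were run in duplicate, with CFU counted on 7H10 agar plates.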

[32] = Selectivity index, ratio of CC50 for African green monkey Vero cells to MIC100 for Mycobacterium tuberculosis H37Rv; type: toxicity, cell-based; settings: read-out: Selectivity Index
In short: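 Selectivity index is CC50 from the Vero resazurin assay divided by the agar-dilution MIC against H37Rv.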

[33] = Volume of distribution at steady state in Sprague-Dawley rat at 1 mg/kg, iv; type: ADME, organism-based; set-up: dose 1 mg/kg, route intravenous; settings: in vivo, read-out: Vdss; in short: as §1
[34] = system: Mycobacterium tuberculosis; experiment: Antimycobacterial activity against Mycobacterium tuberculosis H37Rv infected in mouse chronic TB model assessed as log reduction in lungs at 173 umol/kg administered via esophageal cannula 6 times a week for 4 weeks relative to untreated control; type: functional
[35] = system: Klebsiella pneumoniae; experiment: Antibacterial activity against Klebsiella pneumoniae ATCC 27736 at 50 ug/ml; type: functional, organism-based
[36] = system: Trichophyton mentagrophytes; experiment: Antifungal activity against Trichophyton mentagrophytes at 50 ug/ml; type: functional, organism-based
[37] = system: Mycobacterium tuberculosis; experiment: Antimycobacterial activity against Mycobacterium tuberculosis H37Rv after 4 weeks by agar dilution assay; type: functional
In short: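 Agar dilution method. DMSO stocks (5 mg/mL) were serially diluted in DMSO, and 0.1 mL of each was mixed into 1.9 mL Middlebrook 7H10 agar with OADC and set as slants. Each tube received about 10^5 bacilli from a 3-week Lowenstein–Jensen culture suspended in saline with 0.05% Tween-80. Tubes were incubated at 37 °C for 4 weeks. MIC was the lowest concentration with no visible growth.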

[38] = system: Candida albicans; experiment: Antifungal activity against Candida albicans at 50 ug/ml; type: functional, organism-based
[39] = system: Mycobacterium tuberculosis; experiment: Bactericidal activity against non-replicating Mycobacterium tuberculosis H37Rv Wayne model under hypoxic/oxygen depleted conditions assessed as log reduction at 10 ug/ml after 4 days by serial dilution assay; type: functional; in short: as §4
[40] = system: Mycobacterium tuberculosis; experiment: Bactericidal activity against non-replicating Mycobacterium tuberculosis H37Rv Wayne model under hypoxic/oxygen depleted conditions assessed as log reduction after 4 days by serial dilution assay; type: functional; in short: as §4
[41] = Tmax in Sprague-Dawley rat at 1 mg/kg, iv; type: ADME, organism-based; set-up: dose 1 mg/kg, route intravenous; settings: in vivo; in short: as §1

With CCN(CC)Cc1cc(N(c2cc(C)nc3cc(Cl)ccc23)S(=O)(=O)c2cccc(Cl)c2Cl)ccc1O the Activity [1] was “inactive”, the CC50 at 72 h [2] was over 300 µg/mL and the Activity [3] was “inactive”. The MRT [4] was 6.69 h, the Activity [5] was “inactive” and the Activity [6] was “inactive”. It also gave a Vdss [7] of 0.41 L/kg, a Survival [8] of 60% and a Cmax [9] of 616 ng/mL. The Activity [10] was “inactive”, the bioavailability [11] was 1.72% and the Cmax [12] was 2420 ng/mL. The inhibition [13] was 31%, the Survival [14] was 40% and the half-life [15] was 4.2 h. It also gave a log10cfu [16] of 2.12, an AUC [17] of 2813 ng·h/mL and a CL [18] of 1 mL/min/kg. It also gave a clearance [19] of 1.17 mL/min/kg, a Ratio IC50 [20] of over 155 and a half-life [21] of 8.84 h. For the same compound, the AUC [22] was 16400 ng·h/mL, the Tmax [23] was 0.5 h and the inhibition [24] was 60%. The log10cfu [25] was 1, the log10cfu [26] was 1 and the Activity [27] was “inactive”. For the same compound, the IC50 [28] was 510 nM, the IC50 [29] was over 100000 nM and the Activity [30] was “inactive”. It also gave a log10CFU/ml [31] of 2.34, a selectivity ratio [32] of over 96 and a Vd [33] of 0.84 L/kg. The log10cfu [34] was 2.12, the Activity [35] was “inactive” and the Activity [36] was “inactive”. The MIC100 [37] was 3.12 µg/mL (≈ 5.39 µM), the Activity [38] was “inactive” and the log10CFU/ml [39] was 1.14. It also gave an MIC100 [40] of 3.12 µg/mL (≈ 5.39 µM) and a Tmax [41] of 5 min.
